# T cruzi intra: inhibitors of intracellular Trypanosoma cruzi; AID 651903; intracellular Trypanosoma cruzi in host cells, plate reader; 22,000 compounds, 4.9% hits; activity score (inhibition), % at 5.01 µM; in the data active = activity score above about 55%; inconclusive = no clear call, values can overlap the other calls;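 note: parasites and compound incubated about four days before reading; 0% = median of neutral control wells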
# A1 apoptosis 2: compounds inhibiting A1, read as caspase activation | 24,000 tested, under 10 active | AID 2465 | MEF A1-2A-BIM cells, caspase-Glo luminescence, 3 h; percent of clofoctol response, DMSO zero | caspase activation, % (concentration not given with the values); in the data active = caspase activation above about 5.9%; inconclusive = no clear call, values can overlap the other calls; inactive = below about 2.2%
#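 Test system – A1-2A-BIM-expressing MEF cells · Input – 2500 cells/well · Medium – RPMI-1640 growth medium with 10% FBS · Compound dosing – 50 nL pinned compound · Timing – 3 h compound exposure at 37 °C · Technique – Caspase-Glo luminescence (DEVD substrate) · Evaluation – Caspase-3/7 activity from luminescence increase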
# INS-1E ATP HTS: preserves ATP levels in cytokine-treated INS-1E cells | 20,000 compounds, 0.1% hits | AID 488910 | protection from cytokine-induced ATP loss, % at 10 µM | INS-1E cytokine-induced death, ATP luminescence, 48 h; normalised: neutral wells 0, positive control 100;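 active = mean replicate protection from cytokine-induced ATP loss at least 50% and at least 75% of replicates each reaching 50%; inconclusive = meets only one of the two criteria, mean or replicate share; inactive = fails both the mean and replicate share criteria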
#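 Material: INS-1E rat cells; Quantity: 8000 cells/well; Buffer or medium: phenol-red-free RPMI with 5% fetal bovine serum; Probe or stimulus: cytokine cocktail of IFN-γ, TNF-α and IL-1β; Compound dosing: single test concentration per compound, delivered by pin transfer; Incubation: 48 h co-treatment, 10 min post-lysis read; Signal: CellTiter-Glo luminescence.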
# Active calls of the source: *; ? = inconclusive; . = not tested or not shown. This is one part of a sample in which hits are shown more often than they occur.
SMILES,T cruzi intra,A1 apoptosis 2,INS-1E ATP HTS
C[C@@H]1CCCCO[C@H](CN(C)C(=O)C2CCCCC2)[C@@H](C)CN([C@@H](C)CO)C(=O)c2cc(NS(=O)(=O)c3ccccc3)ccc2O1,.,-2,.
C[C@@H]1CN([C@H](C)CO)C(=O)c2cccc(NC(=O)c3ccc(-c4nccs4)cc3)c2O[C@H]1CN(C)C(=O)Nc1ccc(C(F)(F)F)cc1,77*,.,-4
COc1ccc(S(=O)(=O)Nc2ccc3c(c2)C(=O)N([C@@H](C)CO)C[C@@H](C)[C@H](CN(C)S(=O)(=O)c2ccccc2)O3)cc1,7,1,2
C[C@@H]1CN([C@@H](C)CO)C(=O)Cc2cc(NS(=O)(=O)c3ccc(F)cc3)ccc2O[C@@H]1CN(C)Cc1ccc(Oc2ccccc2)cc1,75*,.,-25
C[C@H](CO)N1C[C@H](C)[C@H](CN(C)C(=O)Nc2cccc3ccccc23)Oc2c(NS(C)(=O)=O)cccc2C1=O,-18,0,3
Cc1noc(C)c1S(=O)(=O)Nc1ccc2c(c1)C(=O)N([C@H](C)CO)C[C@H](C)[C@@H](CN(C)Cc1ccc(C(=O)Nc3ccccc3N)cc1)O2,68*,1,-14
O=C(NO)c1cccc(C(=O)N/N=C/c2ccc(O)cc2O)c1,19,.,-11
C[C@H](CO)N1C[C@H](C)[C@H](CN(C)Cc2ccccc2)Oc2ccc(NC(=O)Nc3ccccc3)cc2CC1=O,-7,2,3
Cc1cc(C(=O)Nc2cccc3c2O[C@@H](CN(C)Cc2ccc(C(=O)Nc4ccccc4N)cc2)[C@@H](C)CN([C@H](C)CO)C3=O)n(C)n1,54,.,-15
Cc1ccc(S(=O)(=O)N(C)C[C@@H]2Oc3ncc(C#Cc4ccc(F)cc4)cc3C(=O)N([C@H](C)CO)C[C@@H]2C)cc1,59*,.,.
C[C@H]1CN([C@@H](C)CO)C(=O)CCCn2nncc2CO[C@@H]1CN(C)S(=O)(=O)c1ccc(Oc2ccccc2)cc1,73*,1,2
C[C@@H]1CN([C@@H](C)CO)C(=O)c2cc(NC(=O)CCC(F)(F)F)ccc2O[C@@H](C)CCCCO[C@@H]1CN(C)Cc1ccc2c(c1)OCO2,.,1,.
C[C@H](CO)N1C[C@H](C)[C@H](CN(C)S(=O)(=O)c2ccc(Cl)cc2)Oc2ccc(NS(=O)(=O)c3ccccc3)cc2C1=O,62*,.,.
Cc1noc(C)c1S(=O)(=O)Nc1ccc2c(c1)CC(=O)N([C@@H](C)CO)C[C@@H](C)[C@@H](CN(C)Cc1ccc(Oc3ccccc3)cc1)O2,60*,1,-15
C[C@H](CO)N1C[C@H](C)[C@H](CN(C)Cc2ccc3c(c2)OCO3)Oc2ncc(-c3cccc(C(F)(F)F)c3)cc2C1=O,62*,1,-13
COc1ccc(S(=O)(=O)Nc2ccc3c(c2)CC(=O)N([C@H](C)CO)C[C@@H](C)[C@@H](CN(C)Cc2ccc(Oc4ccccc4)cc2)O3)cc1,70*,0,-29
C[C@H](CO)N1C[C@H](C)[C@@H](CN(C)Cc2ccc(-c3ccccc3)cc2)Oc2c(NC(=O)Nc3ccc4c(c3)OCO4)cccc2C1=O,-17,.,-9
C[C@H](CO)N1C[C@H](C)[C@H](CN(C)Cc2ccc(Cl)c(Cl)c2)Oc2ccc(NC(=O)CCC(F)(F)F)cc2CC1=O,14,0,-26
C[C@H]1CN([C@@H](C)CO)C(=O)c2cc(NS(=O)(=O)c3ccc(Cl)cc3)ccc2O[C@@H]1CN(C)Cc1ccc(C(F)(F)F)cc1,58*,-1,-23
C[C@@H]1CCCCO[C@H](CN(C)Cc2ccc(C(F)(F)F)cc2)[C@@H](C)CN([C@@H](C)CO)C(=O)c2cc(NC(=O)c3ccccc3)ccc2O1,.,-1,.
Cc1ccc(S(=O)(=O)N(C)C[C@H]2Oc3ccc(NS(=O)(=O)c4ccccc4)cc3C(=O)N([C@@H](C)CO)C[C@@H]2C)cc1,6,2,-5
C[C@H](CO)N1C[C@H](C)[C@H](CN(C)C(=O)Nc2cccc3ccccc23)Oc2ncc(C#Cc3cccc(F)c3)cc2C1=O,66*,.,.
C[C@H](CO)N1C[C@H](C)[C@H](CN(C)S(=O)(=O)c2ccc(Cl)cc2)Oc2c(NC(=O)Nc3ccc4c(c3)OCO4)cccc2C1=O,-49,0,-3
C[C@H](CO)N1C[C@H](C)[C@@H](CN(C)Cc2ccc(Oc3ccccc3)cc2)Oc2ccc(NC(=O)Nc3ccc(C(F)(F)F)cc3)cc2C1=O,-4,0,-22
C[C@H]1CN([C@@H](C)CO)C(=O)Cc2cc(NS(=O)(=O)c3ccc(Cl)cc3)ccc2O[C@@H]1CN(C)Cc1ccc(Cl)c(Cl)c1,35,.,4
SMILES,T cruzi intra,A1 apoptosis 2,INS-1E ATP HTS
C[C@H]1CN([C@@H](C)CO)C(=O)c2cccc(NC(=O)Nc3ccc(F)cc3)c2O[C@@H]1CN(C)Cc1ccncc1,-12,.,1
COc1ccc(S(=O)(=O)Nc2ccc3c(c2)C(=O)N([C@H](C)CO)C[C@@H](C)[C@@H](CN(C)Cc2ccc(C(F)(F)F)cc2)O3)cc1,-2,.,-18
C[C@H](CO)N1C[C@H](C)[C@H](CN(C)Cc2ccc3c(c2)OCO3)Oc2c(NC(=O)Nc3ccc(C(F)(F)F)cc3)cccc2C1=O,62*,0,-51
C[C@@H]1CCCCO[C@H](CN(C)CC2CCCCC2)[C@H](C)CN([C@H](C)CO)C(=O)c2cc(NC(=O)c3ccccc3)ccc2O1,.,0,.
C[C@H]1CN([C@@H](C)CO)C(=O)Cc2cc(NS(=O)(=O)c3ccc(Cl)cc3)ccc2O[C@H]1CN(C)S(=O)(=O)c1ccc(Cl)cc1,-1,-1,-4
C[C@H](CO)N1C[C@H](C)[C@H](CN(C)S(=O)(=O)c2ccc(F)cc2)Oc2ncc(C#Cc3cccc(F)c3)cc2C1=O,65*,0,.
Cc1ccc(S(=O)(=O)Nc2ccc3c(c2)CC(=O)N([C@@H](C)CO)C[C@@H](C)[C@@H](CN(C)Cc2ccc(C(=O)O)cc2)O3)cc1,2,.,-3
C[C@H]1CN([C@@H](C)CO)C(=O)Cc2cc(NS(=O)(=O)c3ccc(Cl)cc3)ccc2O[C@H]1CN(C)Cc1ccc(Oc2ccccc2)cc1,7,-1,-10
O=C(CCCCCCC(=O)N/N=C/c1ccc(CO)o1)NO,-3,.,52*
C[C@H](CO)N1C[C@H](C)[C@H](CN(C)Cc2ccccc2)Oc2ccc(NC(=O)Cc3cn(C)c4ccccc34)cc2CC1=O,7,-1,1
C[C@@H]1CN([C@@H](C)CO)C(=O)Cc2cc(NC(=O)Nc3cccc4ccccc34)ccc2O[C@@H]1CN(C)Cc1ccc(Oc2ccccc2)cc1,68*,.,-1
C[C@@H]1CN([C@H](C)CO)C(=O)Cc2cc(NC(=O)Cc3cn(C)c4ccccc34)ccc2O[C@@H]1CN(C)Cc1ccccc1,52,.,-21

# High-throughput results: PubChem, Broad Institute
